Experimental data as given in ChEMBL document CHEMBL1156597, “Structure-activity relationship of kahalalide F synthetic analogues” (J Med Chem, 2008).

Assays:
DU-145 = assay: Cytotoxicity against human DU145 cells after 48 hrs by SRB assay; assay type: functional, cell-based; details: Homo sapiens, DU-145, 48 h; for GI50: read-out: GI50; for CC50: read-out: LC50 (the source's name)
Procedure, shortened: (§1)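 Cells grown in RPMI 1640 with 10% FBS and penicillin/streptomycin at 37 °C and 5% CO₂, trypsinized, then seeded at 5 × 10³/well. After 18 h drug-free attachment, samples in DMSO/EtOH/PBS (0.5:0.5:99) were added for 48 h continuous exposure. Cells were fixed with cold TCA (1 h, 4 °C) and stained with SRB (10 min). Tris-solubilized stain read at 490 nm. Triplicate wells, mean ± SD; GI₅₀ derived.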

HeLa = assay: Cytotoxicity against human HeLa cells after 48 hrs by SRB assay; assay type: functional; details: read-out: LC50 (the source's name); procedure, shortened: as §1
[1] = Cytotoxicity against human HeLa-APL cells after 48 hrs by SRB assay; assay type: functional; procedure, shortened: as §1
[2] = Cytotoxicity against human IGROV-ET cells after 48 hrs by SRB assay; assay type: functional; details: for CC50: read-out: LC50 (the source's name); procedure, shortened: as §1
PANC-1 = assay: Cytotoxicity against human PANC1 cells after 48 hrs by SRB assay; assay type: functional; details: PANC-1, 48 h, read-out: LC50 (the source's name); procedure, shortened: as §1
LoVo [3] = assay: Cytotoxicity against human LoVo cells after 48 hrs by SRB assay; assay type: functional; details: for CC50: read-out: LC50 (the source's name)
SK-BR-3 = assay: Cytotoxicity against human SKBR3 cells after 48 hrs by SRB assay; assay type: functional; details: SK-BR-3, 48 h; for CC50: read-out: LC50 (the source's name); for GI50: read-out: GI50; procedure, shortened: as §1
LoVo [4] = assay: Cytotoxicity against human doxorubicin resistant LoVo cells after 48 hrs by SRB assay; assay type: functional; details: for CC50: read-out: LC50 (the source's name); procedure, shortened: as §1
HT-29 = assay: Cytotoxicity against human HT29 cells after 48 hrs by SRB assay; assay type: functional, cell-based; details: Homo sapiens, HT-29, 48 h; for CC50: read-out: LC50 (the source's name); procedure, shortened: as §1
LNCaP = assay: Cytotoxicity against human LNcaP cells after 48 hrs by SRB assay; assay type: functional; details: for CC50: read-out: LC50 (the source's name); procedure, shortened: as §1
A549 = assay: Cytotoxicity against human A549 cells after 48 hrs by SRB assay; assay type: functional, cell-based; details: Homo sapiens, A549, 48 h; for GI50: read-out: GI50; procedure, shortened: as §1
K562 = assay: Cytotoxicity against human K562 cells after 48 hrs by SRB assay; assay type: functional; details: K562, 48 h; for CC50: read-out: LC50 (the source's name); procedure, shortened: as §1
[5] = Cytotoxicity against human IGROV cells after 48 hrs by SRB assay; assay type: functional; details: for CC50: read-out: LC50 (the source's name); procedure, shortened: as §1
SK-MEL-28 = assay: Cytotoxicity against human SK-MEL-28 cells after 48 hrs by SRB assay; assay type: functional, cell-based; details: Homo sapiens, SK-MEL-28, 48 h; for GI50: read-out: GI50; for CC50: read-out: LC50 (the source's name); procedure, shortened: as §1

| Compound | CC50 (DU-145) [nM] | CC50 (HeLa) [nM] | GI50 [1] [nM] | LC50 (concentration giving 50% net cell kill) [1] [nM] | TGI [1] [nM] | CC50 [2] [nM] | CC50 (PANC-1) [nM] | GI50 (LoVo [3]) [nM] | TGI (LoVo [3]) [nM] | CC50 (LoVo [3]) [nM] | CC50 (SK-BR-3) [nM] | GI50 (LoVo [4]) [nM] | TGI (LoVo [4]) [nM] | CC50 (LoVo [4]) [nM] | CC50 (HT-29) [nM] | CC50 (LNCaP) [nM] | LC50 (A549) [nM] | CC50 (K562) [nM] | CC50 [5] [nM] | CC50 (SK-MEL-28) [nM] | also measured |
| --- | --- | --- | --- | --- | --- | --- | --- | --- | --- | --- | --- | --- | --- | --- | --- | --- | --- | --- | --- | --- | --- |
| C/C=C1\NC(=O)[C@H](Cc2ccccc2)NC(=O)[C@@H](C(C)C)NC(=O)[C@@H]([C@H](C)CC)NC(=O)[C@H](NC(=O)[C@H](NC(=O)[C@H](CCCN)NC(=O)[C@H]2CCCN2C(=O)[C@H](NC(=O)[C@@H](NC(=O)[C@@H](NC(=O)[C@H](NC(=O)CCCC(C)C)C(C)C)[C@@H](C)O)C(C)C)C(C)C)[C@H](C)CC)COC(=O)[C@H](C(C)C)NC1=O | 5370 | 1470 | 1930 | 1320 | 1650 | 663 | 8970 | 457 | 513 | 620 | 610 | 353 | 367 | 384 | 1970 | 2140 | 1270 | 4460 | 33800 | 1180 | TGI (DU-145): 5210 nM; GI50 (DU-145): 5040 nM; GI50 [2]: 753 nM; GI50 ([2]; read-out: GI50): 620 nM; GI50 (HT-29): 983 nM; TGI (HT-29): 1540 nM; GI50 (LNCaP): 3370 nM; TGI (LNCaP): 3360 nM; TGI (A549): 1350 nM; GI50 (A549): 1440 nM; TGI [5]: 25100 nM; GI50 ([5]; read-out: GI50): 16700 nM; TGI (SK-MEL-28): 1500 nM; GI50 (SK-MEL-28): 1900 nM |
| C/C=C1\NC(=O)[C@@H](Cc2ccccc2)NC(=O)[C@H](C(C)C)NC(=O)[C@H]([C@H](C)CC)NC(=O)[C@@H](NC(=O)[C@@H](NC(=O)[C@@H](CCCN)NC(=O)[C@@H]2CCCN2C(=O)[C@@H](NC(=O)[C@H](NC(=O)[C@H](NC(=O)[C@@H](NC(=O)CCCC(C)C)C(C)C)[C@@H](C)O)C(C)C)C(C)C)[C@H](C)CC)[C@H](C)OC(=O)[C@H](C(C)C)NC1=O | 10600 | 1910 | – | 2360 | – | 2130 | 8900 | – | – | 5540 | 1690 | – | – | 4080 | 3790 | 4920 | 1920 | 25300 | 72000 | 1770 | GI50 (K562): 2530 nM; TGI (K562): 10500 nM; TGI [5]: 134000 nM; GI50 ([5]; read-out: GI50): 161000 nM |
| CC[C@@H](C)[C@@H](NC(=O)[C@H](CCCN)NC(=O)[C@H]1CCCN1C(=O)[C@H](NC(=O)[C@@H](NC(=O)[C@@H](NC(=O)[C@H](NC(=O)CCCC(C)C)C(C)C)[C@@H](C)O)C(C)C)C(C)C)C(=O)N[C@H]1C(=O)N[C@H]([C@H](C)CC)C(=O)N[C@H](C(C)C)C(=O)N[C@@H](Cc2ccccc2)C(=O)NC(C)(C)C(=O)N[C@@H](C(C)C)C(=O)O[C@H]1C | 1170 | 1090 | 2790 | 1430 | 2800 | 423 | 1770 | 2320 | 2310 | 2070 | 777 | 1590 | 1500 | 456 | 743 | 1390 | 1430 | 1930 | 368 | 1740 | TGI (DU-145): 1390 nM; GI50 (DU-145): 1640 nM; GI50 [2]: 668 nM; GI50 ([2]; read-out: GI50): 1080 nM; TGI (SK-BR-3): 1980 nM; GI50 (SK-BR-3): 2130 nM; GI50 (HT-29): 2350 nM; TGI (HT-29): 2120 nM; GI50 [5]: 790 nM; GI50 ([5]; read-out: GI50): 1790 nM; TGI (SK-MEL-28): 3080 nM; GI50 (SK-MEL-28): 2180 nM |
| CC[C@@H](C)[C@@H](NC(=O)[C@H](CCCN)NC(=O)[C@H]1CCCN1C(=O)[C@H](NC(=O)[C@@H](NC(=O)[C@@H](NC(=O)[C@H](NC(=O)CCCC(C)C)C(C)C)[C@@H](C)O)C(C)C)C(C)C)C(=O)N[C@H]1C(=O)N[C@H]([C@H](C)CC)C(=O)N[C@H](C(C)C)C(=O)N[C@@H](Cc2ccccc2)C(=O)NCC(=O)N[C@@H](C(C)C)C(=O)O[C@H]1C | 953 | 526 | 1830 | 1450 | 2860 | 308 | 1810 | 1840 | 1850 | 1680 | 683 | 830 | 1020 | 362 | 775 | 1420 | 1460 | 1970 | 361 | 1780 | TGI (DU-145): 1160 nM; GI50 (DU-145): 1410 nM; GI50 [2]: 465 nM; GI50 ([2]; read-out: GI50): 722 nM; TGI (SK-BR-3): 1640 nM; GI50 (SK-BR-3): 1660 nM; GI50 (HT-29): 2260 nM; TGI (HT-29): 2120 nM; GI50 (LNCaP): 2740 nM; TGI (LNCaP): 2780 nM; TGI (A549): 2100 nM; GI50 (A549): 1630 nM; GI50 (K562): 2530 nM; TGI (K562): 3040 nM; GI50 [5]: 748 nM; GI50 ([5]; read-out: GI50): 1640 nM; TGI (SK-MEL-28): 1700 nM; GI50 (SK-MEL-28): 1390 nM |
| C/C=C1\NC(=O)[C@H](Cc2ccccc2)NC(=O)[C@@H](C(C)C)NC(=O)[C@@H]([C@H](C)CC)NC(=O)[C@H](NC(=O)[C@H](NC(=O)[C@H](CCCN)NC(=O)[C@H]2CCCN2C(=O)[C@H](NC(=O)[C@@H](NC(=O)[C@@H](NC(=O)[C@H](NC(=O)CCCCC(C)=O)C(C)C)[C@@H](C)O)C(C)C)C(C)C)[C@H](C)CC)[C@H](C)OC(=O)[C@H](C(C)C)NC1=O | 1670 | 1370 | – | 1440 | – | 638 | 2290 | 8590 | 8100 | 3900 | 1050 | 5050 | 7660 | 3710 | 2350 | 1390 | 1810 | 1910 | 851 | 1840 | TGI (SK-BR-3): 6310 nM; GI50 (SK-BR-3): 7270 nM |
| C/C=C1\NC(=O)[C@H](Cc2ccccc2)NC(=O)[C@@H](C(C)C)NC(=O)[C@@H]([C@H](C)CC)NC(=O)[C@H](NC(=O)[C@H](NC(=O)[C@H](CCCN)NC(=O)[C@H]2CCCN2C(=O)[C@H](NC(=O)[C@@H](NC(=O)[C@@H](NC(=O)[C@@H](C(C)C)N(CCCCCC)CCCCCC)[C@@H](C)O)C(C)C)C(C)C)[C@H](C)CC)[C@H](C)OC(=O)[C@H](C(C)C)NC1=O | 2280 | 1050 | 1810 | 1220 | 1580 | 4230 | 2270 | – | – | 4060 | 3530 | – | – | 3780 | 2030 | 1480 | 1160 | 1900 | 1210 | 1660 | GI50 (LNCaP): 3720 nM; TGI (LNCaP): 3300 nM |
